# Experimental data as given in ChEMBL document CHEMBL2029221, “Acylprolinamides: a new class of peptide deformylase inhibitors with in vivo antibacterial activity” (Bioorg Med Chem Lett, 2012).
# Assays:
# [1] = test system: Streptococcus pneumoniae; assay: Antibacterial activity against Streptococcus pneumoniae 1629 by broth microdilution method; format: functional
# Procedure, shortened: (§1)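 Broth microdilution following NCCLS document M7-A4. Serial two-fold dilutions from 0.06 to 64 mcg/ml were tested. The MIC was the lowest concentration preventing visible growth, with the endpoint read with the aid of a mirror reader.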
# [2] = Inhibition of Haemophilus influenzae PDF assessed as formate release from fMAS peptide substrate after 20 mins by formate dehydrogenase coupled assay
# Procedure, shortened: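 Coupled assay in which formate released from the fMAS peptide is oxidized by formate dehydrogenase, reducing NAD to NADH, read as the rise in absorbance at 340. Reactions were started by adding PDF and velocities measured for 20 min at 25 °C. Values are the mean of at least 2 runs.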
# [3] = target: T1, Peptide deformylase (Streptococcus pneumoniae serotype 4 (strain ATCC BAA-334 / TIGR4), UniProt Q9F2F0); assay: Inhibition of Streptococcus pneumoniae PDF assessed as formate release from fMAS peptide substrate after 20 mins by formate dehydrogenase coupled assay
# T1 sequence (Q9F2F0 whole entry): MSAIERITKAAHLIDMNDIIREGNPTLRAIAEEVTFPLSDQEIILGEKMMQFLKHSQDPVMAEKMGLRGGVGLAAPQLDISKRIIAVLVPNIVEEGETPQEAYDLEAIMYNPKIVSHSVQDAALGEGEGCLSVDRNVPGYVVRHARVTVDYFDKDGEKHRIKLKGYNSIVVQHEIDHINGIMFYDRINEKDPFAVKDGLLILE
# [4] = test system: Moraxella catarrhalis; assay: Antibacterial activity against Moraxella catarrhalis 1502 by broth microdilution method; format: functional; procedure, shortened: as §1
# [5] = target: T2, Peptide deformylase (Staphylococcus aureus, UniProt P68826); assay: Inhibition of Staphylococcus aureus PDF assessed as formate release from fMAS peptide substrate after 20 mins by formate dehydrogenase coupled assay
# T2 sequence (P68826 whole entry): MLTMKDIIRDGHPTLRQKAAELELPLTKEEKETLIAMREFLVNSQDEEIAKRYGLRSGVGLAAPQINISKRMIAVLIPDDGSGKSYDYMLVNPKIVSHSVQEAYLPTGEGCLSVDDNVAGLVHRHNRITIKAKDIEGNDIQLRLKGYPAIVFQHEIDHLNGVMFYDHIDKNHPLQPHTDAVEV
# [6] = test system: Staphylococcus aureus; assay: Antibacterial activity against Staphylococcus aureus Oxford by broth microdilution method; format: functional; procedure, shortened: as §1
# [7] = test system: Enterococcus faecalis; assay: Antibacterial activity against Enterococcus faecalis 7 by broth microdilution method; format: functional; procedure, shortened: as §1
# [8] = test system: Haemophilus influenzae; assay: Antibacterial activity against Haemophilus influenzae Q1 by broth microdilution method; format: functional; procedure, shortened: as §1
# [9] = Metabolic stability of the compound in human blood assessed as compound remaining at 2000 ng/mL after 2 hrs; format: ADME, tissue-based; settings: read-out: Stability
# Procedure, shortened: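 Samples (n = 3) were spiked into fresh human blood at 2000 ng/mL, incubated at 37 °C for 120 min, and reported as % recovered at 2 h.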
MIC [1],IC50 [2],IC50 [3],MIC [4],IC50 [5],MIC [6],MIC [7],MIC [8],"remaining at 2 h, 2000 ng/mL [9]",Compound
0.125 µg/mL,4 nM,0.2 nM,≤ 0.06 µg/mL,0.93 nM,0.5 µg/mL,2 µg/mL,4 µg/mL,,O=CN(O)C[C@@H](CC1CCCC1)C(=O)N1CCC[C@H]1C(=O)NC(=O)NC1CCCCC1
0.125 µg/mL,6.5 nM,0.19 nM,≤ 0.06 µg/mL,1.7 nM,0.5 µg/mL,0.5 µg/mL,2 µg/mL,,O=CN(O)C[C@@H](CC1CCCC1)C(=O)N1CCC[C@H]1C(=O)NC(=O)NCc1ccccc1
1 µg/mL,9 nM,0.7 nM,≤ 0.06 µg/mL,5 nM,1 µg/mL,8 µg/mL,1 µg/mL,,O=CN(O)C[C@@H](CC1CCCC1)C(=O)N1CCC[C@H]1C(=O)NC(=O)C1CCC1
0.125 µg/mL,2.4 nM,0.22 nM,≤ 0.06 µg/mL,1.2 nM,1 µg/mL,1 µg/mL,1 µg/mL,,CC(C)(C)NC(=O)NC(=O)[C@@H]1CCCN1C(=O)[C@H](CC1CCCC1)CN(O)C=O
8 µg/mL,4.3 nM,0.15 nM,0.5 µg/mL,1.3 nM,64 µg/mL,> 64 µg/mL,16 µg/mL,,O=CN(O)C[C@@H](CC1CCCC1)C(=O)N1CCC[C@H]1C(=O)NC(=O)NCCc1c[nH]cn1
2 µg/mL,8.8 nM,1.1 nM,0.125 µg/mL,3.8 nM,4 µg/mL,32 µg/mL,0.5 µg/mL,,O=CN(O)C[C@@H](CC1CCCC1)C(=O)N1CCC[C@H]1C(=O)NC(=O)NCCO
0.25 µg/mL,5.2 nM,0.5 nM,≤ 0.06 µg/mL,3.7 nM,1 µg/mL,1 µg/mL,0.5 µg/mL,,O=CN(O)C[C@@H](CC1CCCC1)C(=O)N1CCC[C@H]1C(=O)NC(=O)C1CCCCC1
1 µg/mL,20 nM,2.1 nM,≤ 0.06 µg/mL,10 nM,0.5 µg/mL,2 µg/mL,1 µg/mL,,C=CCNC(=O)NC(=O)[C@@H]1CCCN1C(=O)[C@H](CC1CCCC1)CN(O)C=O
8 µg/mL,2.7 nM,1.4 nM,1 µg/mL,5.9 nM,> 64 µg/mL,> 64 µg/mL,16 µg/mL,,O=CN(O)C[C@@H](CC1CCCC1)C(=O)N1CCC[C@H]1C(=O)NC(=O)OC1CCNCC1
0.5 µg/mL,7.7 nM,0.54 nM,≤ 0.06 µg/mL,2.2 nM,0.5 µg/mL,2 µg/mL,0.25 µg/mL,,CCOC(=O)NC(=O)[C@@H]1CCCN1C(=O)[C@H](CC1CCCC1)CN(O)C=O
4 µg/mL,16 nM,4 nM,≤ 0.06 µg/mL,12 nM,1 µg/mL,8 µg/mL,0.25 µg/mL,,CC(=O)NC(=O)[C@@H]1CCCN1C(=O)[C@H](CC1CCCC1)CN(O)C=O
0.5 µg/mL,5.9 nM,0.35 nM,≤ 0.06 µg/mL,1.4 nM,1 µg/mL,4 µg/mL,1 µg/mL,,O=CN(O)C[C@@H](CC1CCCC1)C(=O)N1CCC[C@H]1C(=O)NC(=O)NCCc1ccccn1
≤ 0.06 µg/mL,3.6 nM,0.12 nM,≤ 0.06 µg/mL,0.86 nM,≤ 0.06 µg/mL,0.5 µg/mL,4 µg/mL,92.2%,O=CN(O)C[C@@H](CC1CCCC1)C(=O)N1CCC[C@H]1C(=O)NC(=O)NCCc1ccccc1
1 µg/mL,4.4 nM,0.35 nM,≤ 0.06 µg/mL,1.7 nM,2 µg/mL,8 µg/mL,2 µg/mL,,O=CN(O)C[C@@H](CC1CCCC1)C(=O)N1CCC[C@H]1C(=O)NC(=O)NCCc1ccncc1
8 µg/mL,6.3 nM,0.72 nM,0.5 µg/mL,3.3 nM,32 µg/mL,> 64 µg/mL,2 µg/mL,,NC(=O)CCNC(=O)NC(=O)[C@@H]1CCCN1C(=O)[C@H](CC1CCCC1)CN(O)C=O
